Source: ChEMBL document CHEMBL4732021, “Repurposing the HCV NS3-4A protease drug boceprevir as COVID-19 therapeutics” (RSC Med Chem, 2021)
Calls of active or inactive are those of the source. The rule behind the calls is not given here.

Experiments:
Murine hepatitis virus [1] = test: Antiviral activity against MHV-A59 infected in LR7 cells assessed as reduction in N protein production at 400 nM treated 2 hrs after post viral infection and measured after 6 hrs by Western blot analysis; format: functional, organism-based
Summary of the method: (§1)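 LR7 cells (1×10^5/well) infected with MHV A59 at MOI 1 for 1 h, washed, then held in DMEM with 2% FBS. Compound (4 nM–40 µM, tenfold steps) was added at 2 h p.i. and cells were harvested at 8 h p.i. Western blot probed for MHV N protein, normalized to GAPDH and expressed relative to the 0.1% DMSO control. Mock and 400 nM bafilomycin A1 served as controls. ≥3 independent experiments.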

Murine hepatitis virus [2] = test: Antiviral activity against MHV-A59 infected in LR7 cells assessed as reduction in number of infected cells at 400 nM treated 2 hrs after post viral infection and measured after 6 hrs by DAPI staining based immunofluorescence analysis; format: functional, organism-based
Summary of the method: (§2)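 MHV A59 infection of LR7 cells on coverslips at MOI 1. Compound (4 nM–40 µM, tenfold dilutions) was added 2 h p.i. and cells were fixed at 8 h p.i. with 4% paraformaldehyde. Cells were permeabilized with 0.2% Triton X-100 and stained with anti-nsp2/nsp3 antiserum, an Alexa-488 secondary and DAPI. nsp2/nsp3-positive cells were counted by confocal microscopy relative to the DMSO control. ≥3 independent experiments.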

[3] = Cmax in human; format: ADME
[4] = Inhibition of SARS-CoV-2 3CL protease expressed in Escherichia coli BL21 DE3 using 2-aminobenzoyl-SVTLQSG-Tyr(NO2)-R as substrate preincubated with substrate for 15 mins followed by compound addition and measured after 1 hr by FRET assay; design: species or system Severe acute respiratory syndrome coronavirus 2
[5] = Cytotoxicity against African green monkey Vero E6 cells assessed as maximum non-toxic concentration after 6 hrs by MTT assay; format: cell-based; settings: chlorocebus aethiops
Summary of the method: (§3)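 Vero E6 or LR7 cells seeded at 1×10^4/well were grown 24 h in DMEM with 10% FBS at 37 °C and 5% CO2. Serial drug dilutions (0–500 µM) were added for 6 h (legend) or 8 h (methods). Viability was normalized to the 0.1% DMSO control.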

[6] = Cytotoxicity against mouse LR7 cells assessed as maximum non-toxic concentration after 6 hrs by MTT assay; format: cell-based; summary of the method: as §3
Murine hepatitis virus [7] = test: Antiviral activity against MHV-A59 infected in LR7 cells assessed as reduction in N protein production at 40 uM treated 2 hrs after post viral infection and measured after 6 hrs by Western blot analysis relative to control; format: functional; design: scale not given: the % may be the effect or the level left; summary of the method: as §1
Murine hepatitis virus [8] = test: Antiviral activity against MHV-A59 infected in LR7 cells assessed as reduction in number of infected cells at 40 uM treated 2 hrs after post viral infection and measured after 6 hrs by DAPI staining based immunofluorescence analysis relative to control; format: functional; design: scale not given: the % may be the effect or the level left; summary of the method: as §2
Murine hepatitis virus [9] = test: Antiviral activity against MHV-A59 infected in LR7 cells assessed as reduction in N protein production at 4 nM treated 2 hrs post viral infection and measured after 6 hrs by Western blot analysis; format: functional; design: scale not given: the % may be the effect or the level left; summary of the method: as §1
Murine hepatitis virus [10] = test: Antiviral activity against MHV-A59 infected in LR7 cells assessed as reduction in number of infected cells at 40 nM treated 2 hrs post viral infection and measured after 6 hrs by immunofluorescence analysis; format: functional; design: scale not given: the % may be the effect or the level left; summary of the method: as §2
Murine hepatitis virus [11] = test: Antiviral activity against MHV-A59 infected in […] cells assessed as reduction in viral gene expression at 100 uM treated 2 hrs post viral infection and measured after 6 hrs by RT-PCR analysis; format: functional, organism-based
Murine hepatitis virus [12] = test: Antiviral activity against MHV-A59 infected in Vero E6 cells assessed as reduction in viral gene expression at 10 uM treated 2 hrs post viral infection and measured after 6 hrs by RT-PCR analysis; format: functional; design: scale not given: the % may be the effect or the level left
Murine hepatitis virus [13] = test: Antiviral activity against MHV-A59 infected in LR7 cells assessed as reduction in N protein production measured after 6 hrs by Western blot analysis relative to control; format: functional, organism-based; settings: dose 0.004-40 µM; summary of the method: as §1
[14] = system: Severe acute respiratory syndrome coronavirus 2; test: Inhibition of SARS-CoV-2 3CL protease expressed in Escherichia coli BL21 DE3 at 200 uM using 2-aminobenzoyl-SVTLQSG-Tyr(NO2)-R as substrate preincubated with substrate for 15 mins followed by compound addition and measured after 1 hr by FRET assay relative to control

For `CO/C1=C\C(C)=C\[C@@H](C)[C@@H](O)[C@@H](C)C/C(C)=C/C=C/[C@H](OC)[C@@H]([C@@H](C)[C@@H](O)[C@H](C)[C@@]2(O)C[C@@H](O)[C@H](C)[C@@H](C(C)C)O2)OC1=O`, the Activity (Murine hepatitis virus [1]) was “Active” and the Activity (Murine hepatitis virus [2]) was “Active”.

`CC(C)(C)NC(=O)N[C@H](C(=O)N1C[C@H]2[C@@H]([C@H]1C(=O)NC(CC1CCC1)C(=O)C(N)=O)C2(C)C)C(C)(C)C` (some centres undefined) [BOCEPREVIR] gave a Cmax [3] of 1720 ng/mL, an IC50 [4] of 1.59 µM and an MNTC at 6 h [5] of 72.5 µM. For the same molecule, the MNTC at 6 h [6] was 72.5 µM, the Activity (Murine hepatitis virus [7]) was 90% and the Activity (Murine hepatitis virus [8]) was 75%. The Activity (Murine hepatitis virus [9]) was 40%, the Activity (Murine hepatitis virus [10]) was 25% and the Activity (Murine hepatitis virus [11]) was “Active”. The Activity (Murine hepatitis virus [12]) was 50% and the Activity (Murine hepatitis virus [13]) was “Dose-dependent effect”.

`CCC[C@H](NC(=O)[C@@H]1[C@H]2CCC[C@H]2CN1C(=O)[C@@H](NC(=O)[C@@H](NC(=O)c1cnccn1)C1CCCCC1)C(C)(C)C)C(=O)C(=O)NC1CC1` [TELAPREVIR] gave an IC50 [4] of 55.7 µM, an inhibition [14] of 100% and an MNTC at 6 h [5] of 72.5 µM. For the same molecule, the MNTC at 6 h [6] was 72.5 µM, the Activity (Murine hepatitis virus [7]) was “inactive” and the Activity (Murine hepatitis virus [8]) was “inactive”.
